Numbering of substitutions follows the chain as printed.
What was measured:
Shp1 = conditions: cited from earlier work
most of other PTPs = conditions: cited from earlier work
[1] = biological target: T1, His-tagged Shp2 (amino acids 1–525) (Homo sapiens, UniProt Q06124); test: Surface plasmon resonance; conditions: SPR, 1:1 binding model
T1 sequence (Q06124 1-525): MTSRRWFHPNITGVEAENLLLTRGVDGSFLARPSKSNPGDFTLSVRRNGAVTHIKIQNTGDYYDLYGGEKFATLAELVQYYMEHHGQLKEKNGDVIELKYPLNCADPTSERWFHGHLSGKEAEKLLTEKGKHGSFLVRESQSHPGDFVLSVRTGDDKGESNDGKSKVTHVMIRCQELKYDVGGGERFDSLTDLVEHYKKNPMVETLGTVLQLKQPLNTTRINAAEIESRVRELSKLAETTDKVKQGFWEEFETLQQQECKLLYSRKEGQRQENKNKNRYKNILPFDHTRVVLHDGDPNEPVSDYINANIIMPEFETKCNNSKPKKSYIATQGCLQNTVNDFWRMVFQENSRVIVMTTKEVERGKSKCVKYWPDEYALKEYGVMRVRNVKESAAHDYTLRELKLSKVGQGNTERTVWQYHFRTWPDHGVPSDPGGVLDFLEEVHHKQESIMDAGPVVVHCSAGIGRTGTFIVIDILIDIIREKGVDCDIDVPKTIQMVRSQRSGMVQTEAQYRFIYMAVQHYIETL

[2] = biological target: T2, non-fusion Shp2 PTP protein (Homo sapiens, UniProt Q06124); test: Enzyme kinetics analysis of Shp2 PTP inhibition; assay type: biochemical; conditions: Lineweaver-Burk, AIC comparison
T2 sequence (Q06124 247-517 limits assumed): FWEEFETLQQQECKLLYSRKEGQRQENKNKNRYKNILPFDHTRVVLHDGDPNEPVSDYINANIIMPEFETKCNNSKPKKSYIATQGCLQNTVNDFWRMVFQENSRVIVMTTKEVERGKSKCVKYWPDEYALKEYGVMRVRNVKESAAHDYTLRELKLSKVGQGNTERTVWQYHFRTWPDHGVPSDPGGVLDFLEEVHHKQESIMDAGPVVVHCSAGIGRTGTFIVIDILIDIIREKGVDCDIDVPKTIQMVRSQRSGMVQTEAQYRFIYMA

Shp2 [3] = biological target: T3, Shp2 (Homo sapiens, UniProt Q06124); test: Cell-based Shp2 inhibition assays
T3 sequence (Q06124 1-593): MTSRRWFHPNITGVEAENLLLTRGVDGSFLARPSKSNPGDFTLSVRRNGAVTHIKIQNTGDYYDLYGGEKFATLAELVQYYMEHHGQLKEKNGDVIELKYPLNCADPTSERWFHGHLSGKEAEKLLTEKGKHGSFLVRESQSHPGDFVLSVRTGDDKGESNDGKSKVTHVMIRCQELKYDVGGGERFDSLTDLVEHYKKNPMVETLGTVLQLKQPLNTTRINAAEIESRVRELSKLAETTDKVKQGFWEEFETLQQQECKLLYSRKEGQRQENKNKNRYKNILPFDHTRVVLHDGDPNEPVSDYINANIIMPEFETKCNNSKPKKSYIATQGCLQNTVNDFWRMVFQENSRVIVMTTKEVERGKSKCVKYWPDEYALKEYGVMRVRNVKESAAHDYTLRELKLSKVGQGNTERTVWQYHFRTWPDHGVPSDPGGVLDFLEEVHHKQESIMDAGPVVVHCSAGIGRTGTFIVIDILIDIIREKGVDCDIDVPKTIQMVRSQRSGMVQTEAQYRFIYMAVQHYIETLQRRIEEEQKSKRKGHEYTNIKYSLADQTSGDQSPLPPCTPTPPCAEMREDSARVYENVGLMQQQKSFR

TF-1/Shp2^E76K cells [4] = test: Fluorescence uptake assay; assay type: in vitro ADME; conditions: 5 h incubation, ex/em 485/535 nm
Procedure, shortened: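 TF-1/Shp2E76K cells (6 × 10^5 in 1 ml RPMI1640/10% FBS) were incubated 5 h at 37 °C/5% CO2 with test compound or DMSO. Fluorescence (485/535 nm) was read in the whole suspension, then in cell-free medium (supernatant plus washes) and in twice-washed pellets. Fraction totals were expressed relative to the 100 µM suspension, set as 100%. Two duplicate experiments (n = 4).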

cells = test: Confocal laser scanning microscopy of compound uptake; assay type: in vitro ADME; conditions: 25 µM, 3 h
Procedure, shortened: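 TF-1/Shp2E76K cells grown in glass-bottom dishes were exposed to test compound at 25 µM for 3 h, then Hoechst 33342 (5 µg/ml) was added. Internal confocal sections were imaged with a 63X/1.40NA oil objective (2,520×), using 458 nm argon and 405 nm diode excitation with tunable emission filters. Compound fluorescence was viewed green.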

Shp2 [5] = biological target: T3, Shp2; test: EGF-stimulated Shp2 PTP activity in immune complexes from MDA-MB-468 cells; assay type: cell-based; conditions: EGF 50 ng/ml 10 min
Procedure, shortened: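 Sub-confluent MDA-MB-468 cells were serum-starved 18 h in DMEM/0.1% BSA, pretreated overnight with test compound (20 or 100 µM), then EGF-stimulated (50 ng/ml, 10 min). Lysate (0.2 mg, Hepes pH 7.4 PTP lysis buffer) was immunoprecipitated with anti-Shp2/protein G for 2 h at 4 °C and washed. Complexes were reacted with 50 µM DiFMUP for 20 min at room temperature, and DiFMU fluorescence was read. Pellets were immunoblotted for Shp2. Two experiments, duplicates.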

Shp2^E76K = biological target: T4, Shp2^E76K (Homo sapiens, UniProt Q06124, E76K); test: Shp2^E76K PTP activity in immune complexes from TF-1/Shp2^E76K cells; assay type: cell-based; conditions: GM-CSF-free medium
T4 sequence (Q06124 1-593 E76K): T3 sequence (Q06124 1-593) with E76K
Procedure, shortened: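 TF-1/Shp2E76K cells were treated in GM-CSF-free RPMI1640/10% FBS with test compound at various concentrations. Flag-Shp2E76K was immunoprecipitated with anti-Flag M2/protein G (0.2 mg lysate, 2 h, 4 °C) and washed. Complexes were incubated with 50 µM DiFMUP for 20 min at room temperature, and fluorescence was measured. Part of each immunoprecipitate was blotted for Shp2. Two experiments.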

TF-1/Shp2^E76K cells [6] = test: Cell growth assay; assay type: cell-based
Procedure, shortened: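 TF-1/Shp2E76K cells were plated at 1,000 cells/well in triplicate in RPMI1640/10% FBS without GM-CSF, with test compound. The compound volume was ≤0.1% of the total. Cells were incubated 4 days at 37 °C/5% CO2, then relative viable cell number was read with CellTiterGlo. Data came from two triplicate experiments.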

[7] = biological target: T5, GST-Shp2 PTP domain protein (Homo sapiens, UniProt Q06124); test: In vitro Shp2 PTP activity inhibition assay; assay type: biochemical
T5 sequence (Q06124 247-517 limits assumed): T2 sequence (Q06124 247-517 limits assumed)

[8] = test system: paxillin dephosphorylation; test: EGF-induced paxillin tyrosine dephosphorylation in MDA-MB-468 cells; assay type: cell-based; conditions: 20 µM, 2 h; EGF 50 ng/ml 10 min
Procedure, shortened: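 Serum-starved MDA-MB-468 cells received test compound (20 µM, 2 h) and/or EGF (50 ng/ml, 10 min). Cells were lysed on ice in Tris buffer (pH 7.5) containing Na3VO4, NaF, pyrophosphate and protease inhibitors. Paxillin was immunoprecipitated, resolved by SDS-PAGE and immunoblotted with anti-phosphotyrosine and anti-paxillin antibodies.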

Erk1/2 activation = test: EGF-stimulated Erk1/2 activation in MDA-MB-468 cells; assay type: cell-based; conditions: 0–20 µM tested, EGF 2 ng/ml 5 min
Procedure, shortened: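 Serum-starved MDA-MB-468 cells were pretreated with test compound (0–20 µM), then stimulated with EGF (2 ng/ml, 5 min). Cleared lysates were immunoblotted for dual-phosphorylated Erk1/2 and total Erk1/2.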

MDA-MB-468 cells = test: Transwell cell migration assay; assay type: cell-based; conditions: EGF 10 ng/ml, 16 h
pErk1/2 and Bcl-XL = pErk1/2 and Bcl-XL immunoblotting in TF-1/Shp2^E76K cells; assay type: cell-based; conditions: concentration-dependent
TF-1/Shp2^E76K cells [9] = test: EB/AO staining apoptosis assay; assay type: cell-based; conditions: 3 days, base level 4.2%
[10] = test system: STAT1 tyrosine phosphorylation; test: IFN-γ-stimulated STAT1 tyrosine phosphorylation in HT-29 cells; assay type: cell-based; conditions: 20 µM, 2 h pre-treatment, IFN-γ 20 U/ml
ISRE-luciferase reporter = test: ISRE luciferase reporter assay in HT-29 cells; assay type: cell-based
Procedure, shortened: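 HT-29 cells (5 × 10^5 per well) were co-transfected by lipofection with 1.6 µg pISRE-Luc and 0.4 µg β-gal plasmids. They were then stimulated with 50 U/ml IFN-γ for 6 h or left unstimulated. Luciferase was normalized to β-galactosidase activity; two duplicate experiments (n = 4).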

p21 = p21 expression in HT-29 cells; assay type: cell-based; conditions: 12.5 µM with IFN-γ, 24 h, versus IFN-γ alone
Procedure, shortened: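 HT-29 cells were treated 24 h with IFN-γ at indicated amounts, with or without test compound at 12.5 µM. Cell lysates were immunoblotted for p21, with β-actin as loading reference.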

HT-29 cells = test: Cell growth assay; assay type: cell-based; conditions: for fraction of inhibition: 4 days
Procedure, shortened: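 HT-29 cells at 1,000 cells/well, in triplicate, in RPMI1640/10% FBS with IFN-γ (100 U/ml) and/or test compound or vehicle. Compound volume kept ≤0.1% of total. Incubated 4 days at 37 °C/5% CO2. Relative viable cell number was read by CellTiterGlo luminescence. Synergism of the two agents was calculated with the Bliss definition.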

Compound: O=C(O)c1cc(O)c(=O)c2c(O)c(O)ccc2c1 [DCA, 7-deshydroxypyrogallin-4-carboxylic acid]
- Shp1 inhibition compared with Shp2 (Shp1): same potency

Compound: O=C1C(=NNc2ccc(S(=O)(=O)O)cc2)C(c2ccc([N+](=O)[O-])cc2)=NN1c1ccccc1 [PHPS1, phenylhydrazonopyrazolone sulfonate 1]
- selectivity against Shp1 (Shp1): 14 fold
- selectivity against most of other PTPs (most of other PTPs): > 10

Compound: O=C1Nc2ccc(S(=O)(=O)NCc3ccc(F)cc3)cc2/C1=N/Nc1cccc(C(=O)O)c1 [SPI-112, (Z)-3-(2-(5-(N-(4-fluorobenzyl)sulfamoyl)-2-oxoindolin-3-ylidene)hydrazinyl)benzoic acid]
- association rate Ka [1]: 22400 M⁻¹ s⁻¹
- best fitted inhibition model [2]: competitive inhibition model
- activity in cell-based Shp2 inhibition assays (Shp2 [3]): no detectable activity
- fluorescent signal associated with the cell pellets (TF-1/Shp2^E76K cells [4]): only trace amount
- green fluorescence in confocal images of internal sections of cells (cells): did not have green fluorescence
- effect on EGF-stimulated Shp2 PTP activity (Shp2 [5]; 100 µM pre-treatment overnight): did not affect
- Shp2^E76K PTP activity in treated cells (Shp2^E76K): no decrease
- effect on viable cells (TF-1/Shp2^E76K cells [6]; GM-CSF-free medium, 4 days): did not affect

Compound: COC(=O)c1cccc(N/N=C2\C(=O)Nc3ccc(S(=O)(=O)NCc4ccc(F)cc4)cc32)c1 [SPI-112Me, (Z)-3-(2-(5-(N-(4-fluorobenzyl)sulfamoyl)-2-oxoindolin-3-ylidene)hydrazinyl)benzoic acid methyl ester]
- IC50 [7]: > 100 µM
- fluorescent signal associated with the cell pellets (TF-1/Shp2^E76K cells [4]): substantial amount
- green fluorescence in confocal images of internal sections of cells (cells): readily detectable
- reduction of EGF-stimulated Shp2 PTP activity (Shp2 [5]; 20 µM pre-treatment overnight): 77%
- effect on EGF-induced paxillin tyrosine dephosphorylation [8]: prevented
- concentration at which inhibition of EGF-stimulated pErk1/2 signal was observed (Erk1/2 activation): 10 µM
- reduction of EGF-stimulated cell migration (MDA-MB-468 cells; 12.5 µM): 62%
- effect on EGF-stimulated cell migration (MDA-MB-468 cells; 25 µM): completed blocked
- Shp2^E76K PTP activity in treated cells (Shp2^E76K): lower Shp2^E76K PTP activity
- amounts of pErk1/2 and Bcl-XL (pErk1/2 and Bcl-XL): reduced
- IC50 (TF-1/Shp2^E76K cells [6]; 96 h, read-out: concentration giving a 50% decrease in viable cells): 10 µM
- apoptotic cells (TF-1/Shp2^E76K cells [9]; 12.5 µM): 9.3%
- apoptotic cells (TF-1/Shp2^E76K cells [9]; 25 µM): 18.8%
- effect on IFN-γ-stimulated STAT1 tyrosine phosphorylation [10]: increased amount of tyrosine-phosphorylated STAT1
- activation of ISRE luciferase activity (ISRE-luciferase reporter; 10 µM SPI-112Me plus IFN-γ 50 U/ml): 54%
- activation of ISRE luciferase activity (ISRE-luciferase reporter; 25 µM SPI-112Me plus IFN-γ 50 U/ml): 98%
- p21 expression (p21): higher levels of p21
- fraction of inhibition (HT-29 cells; 6.25 µM SPI-112Me alone): 0.32
- fraction of inhibition (HT-29 cells; 6.25 µM SPI-112Me plus IFN-γ 100 U/ml): 0.57
- fraction of inhibition (HT-29 cells; 12.5 µM SPI-112Me alone): 0.71
- fraction of inhibition (HT-29 cells; 12.5 µM SPI-112Me plus IFN-γ 100 U/ml): 0.84
- combination effect with IFN-γ on inhibition of cell growth (Bliss) (HT-29 cells; IFN-γ 100 U/ml plus SPI-112Me): synergistic

Compound: IFN-γ: interferon-γ, cytokine used to stimulate STAT1 signaling in HT-29 cells
- activation of ISRE luciferase activity (ISRE-luciferase reporter; IFN-γ 50 U/ml alone, 6 h): 26%
- fraction of inhibition (HT-29 cells; IFN-γ 100 U/ml alone): 0.18

Source: publication PMC2906681 (Biochemical pharmacology, 2010)
